Measurements gathered from unrelated publications.
Compare with care: the assays were run in different laboratories.
ache: Acetylcholinesterase (ache, Electrophorus electricus, UniProt O42275)
ADORA1: Adenosine receptor A1 (ADORA1, Homo sapiens, UniProt P30542)
CARM1: Histone-arginine methyltransferase CARM1 (CARM1, Homo sapiens, UniProt Q86X55)

Structure (SMILES)	target	assay	system	conditions	inhibition [%]
COc1cc2c(cc1OC)C(=O)N(CC1CCN(Cc3ccccc3)CC1)C2	ache	enzyme activity, inhibitor		1 µM	20.4
O[C@@H]1[C@H](O)CO[C@H]1n1cnc2c(NCc3cccc(I)c3)nc(Cl)nc21	ADORA1	ligand displacement, radioligand		10 µM, cell membranes	< 10
O=C1N=C(N2CCCCN2)S/C1=C\c1ccc(F)cc1O	Neuromedin-K receptor (TACR3, Homo sapiens, UniProt P29371)	ligand displacement, radioligand		10 µM	< 10
O=C(c1ccc(F)cc1)N(Cc1ccccc1)C1CCCCC1	ADORA1	cell-free assay		10 µM	8
COc1ccc2[nH]cc(/C=C/c3ccc(O)cc3)c2c1	Amyloid-beta precursor protein, monomer (APP, Homo sapiens, UniProt P05067)	amyloid aggregation, inhibitor, fluorescence		25 µM	44
COc1cc2c(cc1OC)C(=O)N(CC1CCN(CC3CCNC3)CC1)C2 (centres unmarked)	ache	enzyme activity, inhibitor		1 µM	4.86
C1=CSC(=C2SC=CS2)S1	Ubiquitin carboxyl-terminal hydrolase 5 (USP5, Homo sapiens, UniProt P45974)	enzyme activity, inhibitor		17 µM	54
CCN1CCN(Cc2ccc(NC(=O)c3ccc(C)c(Oc4ccnc5[nH]ccc45)c3)cc2C(F)(F)F)CC1	Serine/threonine-protein kinase/endoribonuclease IRE1 (ERN1, Homo sapiens, UniProt O75460)	target engagement in cells, inhibitor, chemoproteomics	Huh-7	1 µM	-16.7
COc1cc(NC(C)=O)c(Cl)cc1C(=O)Nc1nccs1	ADORA1	cell-free assay		10 µM	25.2
COc1cc2c(cc1OC)C(=O)N(Cc1cccc(N3CCCCC3)n1)C2	ache	enzyme activity, inhibitor		1 µM	18.8
Nc1ncnc2c1ncn2[C@@H]1O[C@H](CSCCNC(=O)NCc2ccccc2)[C@@H](O)[C@H]1O	CARM1	enzyme activity, inhibitor, radiometric		10 µM	> 95
COc1cc2c(cc1OC)C(=O)N(Cc1ccncc1)C2	ache	enzyme activity, inhibitor		1 µM	2.62
O[C@@H]1[C@H](O)CO[C@H]1n1cnc2c(NCc3cccc(F)c3)nc(Cl)nc21	ADORA1	ligand displacement, radioligand		10 µM, cell membranes	10
c1cc2cc(C3=NCCN3)ccc2cc1C1=NCCN1	Rac GTPase-activating protein 1 (Homo sapiens, UniProt Q9H0H5)	enzyme activity, inhibitor, ADP detection		10 µM	50.4
COc1cc2c(cc1OC)C(=O)N(CC1CCNCC1)C2	ache	enzyme activity, inhibitor		1 µM	2.49
O=C(NC1C2CCN(CC2)C1Cc1cccnc1)c1cc2ccccc2o1 (centres unmarked)	5-hydroxytryptamine receptor 3A (Htr3a, Mus musculus, UniProt P23979)	ligand displacement, radioligand		10 µM	59
COc1cc2c(cc1OC)C(=O)N(CC1CCN(Cc3cccnc3)CC1)C2	ache	enzyme activity, inhibitor		1 µM	-0.52
CCN(c1cc(C#CCN2CCOCC2)cc(C(=O)NCc2c(C)cc(C)[nH]c2=O)c1C)[C@H]1CC[C@H](N(C)CCOC)CC1	CARM1	enzyme activity, inhibitor		1 µM	-3
CC/C(=N\NC(=O)NCc1cccc(O)c1)c1ccc(O)c(C)c1O	Ribosomal protein S6 kinase beta-2 (RPS6KB2, Homo sapiens, UniProt Q9UBS0)	enzyme activity, inhibitor		0.1 µM	22.7
O[C@@H]1[C@H](O)CO[C@H]1n1cnc2c(NCc3cccc(Br)c3)nc(Cl)nc21	ADORA1	ligand displacement, radioligand		10 µM, cell membranes	< 10
